pEC50, pIC50: −log10 of the molar value.
Assays:
[1] = test system: Enterovirus A71; assay: Antiviral activity against Enterovirus A71 infected in HuH7 cells expressing T7 RNA polymerase assessed as reduction in viral RNA replication incubated for 24 hrs by luciferase reporter gene assay; assay type: functional, organism-based; conditions: Enterovirus A, Huh-7, 24 h
Summary of the method: (§1)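 Huh-T7 cells (DMEM, 2 mM glutamine, penicillin/streptomycin, 10% FCS growth or 2% maintenance, G-418 400 μg·mL⁻¹) transfected with enteroviral replicon. Compound added in growth medium at 40 μM for screening or 0, 1.25, 2.5, 5, 10, 20, 40 μM for EC50. After 24 h, cells lysed and luciferase activity read. Triplicate or quadruplicate, mean ± SD.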

[2] = Therapeutic index, ratio of CC50 for monkey Vero E6 cells to EC50 for SARS coronavirus infected in monkey Vero E6 cells; assay type: toxicity, cell-based, Vero C1008; conditions: read-out: Ratio CC50/EC50
[3] = Therapeutic index, ratio of CC50 for monkey Vero cells to EC50 for Middle East respiratory syndrome coronavirus infected in monkey Vero cells; assay type: toxicity, cell-based; conditions: read-out: Ratio CC50/EC50
[4] = Therapeutic index, ratio of CC50 for human RD cells to EC50 for Enterovirus A71 infected in human RD cells; assay type: toxicity, cell-based; conditions: read-out: Ratio CC50/EC50
Summary of the method: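 RD cells were seeded 24 h ahead in 2% FCS medium, then given compound serial dilutions plus EV-A71 (BRCR) inoculum. After 3 days, MTS was added for 1 h at 37 °C and OD498 read. EC50 was interpolated as the concentration giving 50% protection from CPE. CC50 was measured on uninfected host cells by viability or cytotoxicity kits. Index = CC50/EC50.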

[5] = test system: Enterovirus A71; assay: Antiviral activity against Enterovirus A71 infected in RD cells assessed as reduction in virus-induced cytopathic effect incubated for 3 days by MTS assay; assay type: functional, organism-based; conditions: Enterovirus A, 72 h
Summary of the method: (§2)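 CPE reduction assay. RD (EV-A71) or HeLa Rh (EV-D68, HRV) cells seeded 24 h earlier in medium with 2% FCS; HRV2/HRV14 medium contained 30 mM MgCl₂. Serial compound dilutions added with virus. At 3 days post infection, 5% MTS added for 1 h at 37 °C and OD498 read. EC50 taken as 50% protection versus controls by logarithmic interpolation; morphology also checked microscopically.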

[6] = Therapeutic index, ratio of CC50 for human HuH7 cells expressing T7 RNA polymerase to EC50 for Middle East respiratory syndrome coronavirus infected in human HuH7 cells expressing T7 RNA polymerase; assay type: toxicity, cell-based; conditions: read-out: Ratio CC50/EC50
[7] = Antiviral activity against […] infected in HuH7 cells expressing T7 RNA polymerase assessed as reduction in virus-induced cytopathic effect incubated for 2 days by non-radioactive cell proliferation assay; assay type: functional, organism-based; conditions: B3, Huh-7, 48 h
[8] = Cytotoxicity against human HuH7 cells expressing T7 RNA polymerase assessed as reduction in cell viability incubated for 2 days by non-radioactive cell proliferation assay; assay type: cell-based, Huh-7
[9] = Therapeutic index, ratio of CC50 for human HuH7 cells expressing T7 RNA polymerase to EC50 for Human coronavirus 229E infected in human HuH7 cells expressing T7 RNA polymerase; assay type: toxicity, cell-based; conditions: read-out: Ratio CC50/EC50
Summary of the method: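 Huh7 cells were infected with HCoV-229E at […] for 1.5 h at 37 °C and washed. Complete DMEM containing inhibitor (0–40 µM) was added. […] CC50 came from a parallel AlamarBlue viability assay normalised to no-inhibitor and 1% Triton X-100 controls. Therapeutic index = CC50/EC50.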

[10] = Therapeutic index, ratio of CC50 for human HuH7 cells expressing T7 RNA polymerase to EC50 for […] infected in human HuH7 cells expressing T7 RNA polymerase; assay type: toxicity, cell-based; conditions: read-out: Ratio CC50/EC50
[11] = test system: rhinovirus A2; assay: Antiviral activity against Human rhinovirus 2 infected in HeLa Rh cells assessed as reduction in virus-induced cytopathic effect incubated for 3 days by MTS assay; assay type: functional, organism-based; conditions: Rhinovirus A, 72 h; summary of the method: as §2
[12] = Therapeutic index, ratio of CC50 for human HeLa Rh cells to EC50 for Human rhinovirus 14 infected in human HeLa Rh cells; assay type: toxicity, cell-based; conditions: read-out: Ratio CC50/EC50
[13] = Inhibition of human coronavirus NL63 M protease using Dabcyl-KTSAVLQ-SGFRKM-E(Edans)-NH2 as substrate incubated for 10 mins by fluorospectrometry
Summary of the method: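 0.5 μM final HCoV-NL63 Mpro preincubated 10 min at 37 °C with inhibitor (0–100 μM) in pH 7.3 Tris buffer (100 mM NaCl, 1 mM EDTA, 1 mM DTT). Cleavage of 20 μM Dabcyl-KTSAVLQ↓SGFRKM-E(Edans)-NH₂ followed by fluorescence at 460 nm with 360 nm excitation. IC50 from triplicate measurements, mean ± SD.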

[14] = Therapeutic index, ratio of CC50 for human HeLa Rh cells to EC50 for Human rhinovirus 2 infected in human HeLa Rh cells; assay type: toxicity, cell-based; conditions: read-out: Ratio CC50/EC50
[15] = test system: enterovirus D68; assay: Antiviral activity against Enterovirus D68 infected in HeLa Rh cells assessed as reduction in virus-induced cytopathic effect incubated for 3 days by MTS assay; assay type: functional, organism-based; conditions: Enterovirus D, 72 h; summary of the method: as §2
[16] = test system: SARS-CoV; assay: Antiviral activity against SARS coronavirus infected in Vero E6 cells assessed as reduction in virus-induced cytopathic effect incubated for 2 days by non-radioactive cell proliferation assay; assay type: functional, organism-based; conditions: Severe acute respiratory syndrome-related coronavirus, Vero C1008, 48 h
[17] = Cytotoxicity against human RD cells assessed as reduction in cell viability incubated for 3 days by MTS assay; assay type: cell-based
[18] = Cytotoxicity against human HeLa Rh cells assessed as reduction in cell viability incubated for 3 days by MTS assay; assay type: cell-based
[19] = Inhibition of […] protease 3C using DabcylKEALFQ-GPPQF-E(Edans)-NH2 as substrate incubated for 10 mins by fluorospectrometry; set-up: species or system Coxsackievirus
Summary of the method: (§3)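 FRET cleavage assay in 20 mM Tris-HCl, 100 mM NaCl, 1 mM EDTA, 1 mM DTT, pH 7.3. Final enzyme 2 μM for CVB3 3Cpro or 3 μM for EV-A71 3Cpro, preincubated with inhibitor (0–100 μM) for 10 min at 37 °C. Reaction started with 20 μM final Dabcyl-KEALFQ↓GPPQF-E(Edans)-NH₂. Edans dequenching read at ex 360/em 460 nm. Triplicate, mean ± SD.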

[20] = Therapeutic index, ratio of CC50 for human HeLa Rh cells to EC50 for Enterovirus D68 infected in human HeLa Rh cells; assay type: toxicity, cell-based; conditions: read-out: Ratio CC50/EC50
[21] = test system: Middle East respiratory syndrome-related coronavirus; assay: Antiviral activity against Middle East respiratory syndrome coronavirus infected in HuH7 cells expressing T7 RNA polymerase assessed as reduction in virus-induced cytopathic effect incubated for 2 days by non-radioactive cell proliferation assay; assay type: functional, organism-based; conditions: Huh-7, 48 h
[22] = test system: Human coronavirus 229E; assay: Antiviral activity against Human coronavirus 229E infected in HuH7 cells expressing T7 RNA polymerase assessed as reduction in virus-induced cytopathic effect incubated for 48 hrs by Alamar blue based assay; assay type: functional, organism-based; conditions: Huh-7, 48 h
[23] = Antiviral activity against […] infected in HuH7 cells expressing T7 RNA polymerase assessed as reduction in viral RNA replication incubated for 24 hrs by luciferase reporter gene assay; assay type: functional, organism-based; conditions: B3, Huh-7, 24 h; summary of the method: as §1
[24] = test system: rhinovirus B14; assay: Antiviral activity against Human rhinovirus 14 infected in HeLa Rh cells assessed as reduction in virus-induced cytopathic effect incubated for 3 days by MTS assay; assay type: functional, organism-based; conditions: Rhinovirus B, 72 h; summary of the method: as §2
[25] = Inhibition of Enterovirus A71 protease 3C using DabcylKEALFQ-GPPQF-E(Edans)-NH2 as substrate incubated for 10 mins by fluorospectrometry; summary of the method: as §3
[26] = test system: SARS-CoV; assay: Antiviral activity against SARS coronavirus infected in HuH7 cells expressing T7 RNA polymerase assessed as reduction in viral RNA replication incubated for 24 hrs by luciferase reporter gene assay; assay type: functional, organism-based; conditions: Severe acute respiratory syndrome-related coronavirus, Huh-7, 24 h
Summary of the method: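 SARS-CoV replicon (DNA-launched, Renilla luciferase reporter) was transfected into Huh-T7 cells at 80–90% confluency. Compound at 0, 1.25, 2.5, 5, 10, 20 or 40 µM in growth medium was added after transfection. At 24 h, cells were lysed and luciferase activity measured. Runs were in triplicate or quadruplicate, reported as mean ± SD.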

[27] = test system: Middle East respiratory syndrome-related coronavirus; assay: Antiviral activity against Middle East respiratory syndrome coronavirus infected in Vero cells assessed as reduction in virus-induced cytopathic effect incubated for 3 days by non-radioactive cell proliferation assay; assay type: functional, organism-based; conditions: 72 h
[28] = Inhibition of SARS coronavirus M protease using Dabcyl-KTSAVLQ-SGFRKM-E(Edans)-NH2 as substrate incubated for 10 mins by fluorospectrometry; set-up: species or system Severe acute respiratory syndrome-related coronavirus
Summary of the method: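 FRET cleavage assay with 0.5 µM recombinant SARS-CoV Mpro (authentic termini) in 20 mM Tris-HCl, 100 mM NaCl, 1 mM EDTA, 1 mM DTT, pH 7.3. Enzyme was preincubated with inhibitor (0–100 µM) for 10 min at 37 °C, then 20 µM final substrate was added. Fluorescence was read at ex 360/em 460 nm. Triplicate, mean ± SD; IC50 from curve fitting.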

## O=C(/C=C/c1ccccc1)N[C@@H](Cc1ccccc1)C(=O)N[C@@H](C[C@@H]1CCNC1=O)C(=O)C(=O)NCc1ccccc1
[1]
  pEC50: 5.35
[2]
  selectivity ratio: > 10
[3]
  selectivity ratio: > 10
[4]
  selectivity ratio: > 10
[5]
  pEC50: 5.01
[6]
  selectivity ratio: > 10
[7]
  pEC50: 4.85
[8]
  CC50 at 48 h: > 265 µM
[9]
  selectivity ratio: > 10
[10]
  selectivity ratio: > 10
[11]
  pEC50: 5.25
[12]
  selectivity ratio: > 15
[13]
  pIC50: < 4.30
[14]
  selectivity ratio: > 15
[15]
  pEC50: 6.32
[16]
  pEC50: 5.24
[17]
  CC50 at 72 h: 97 µM
[18]
  CC50 at 72 h: 35.5 µM
[19]
  pIC50: 5.18
[20]
  selectivity ratio: > 10
[21]
  pEC50: 8.32
[22]
  pEC50: 4.93
[23]
  pEC50: 5.35
[24]
  pEC50: 5.37
[25]
  pIC50: 5.91
[26]
  pEC50: 5.70
[27]
  pEC50: 4.87
[28]
  pIC50: 5.71

Source: ChEMBL document CHEMBL4402565, “α-Ketoamides as Broad-Spectrum Inhibitors of Coronavirus and Enterovirus Replication: Structure-Based Design, Synthesis, and Activity Assessment” (J Med Chem, 2020)
